Laboratory results: PubChem BioAssay
“And” between values parts separate entries of the source, which are not always exact repeats. Identical values can stand only once. The source made the active and inactive calls.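 Rule for the calls, unless noted: active = viability at or below 30% in both replicate assays; inconclusive = viability at or below 30% in just one of the two assays; inactive = the rest.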

Columns and labels:
[1] = reducers of endogenous Her2 protein level, primary screen, SKBR3 breast tumor cells, AlphaScreen, ATP viability (AID 461;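 active = Her2 level under about 52% in both replicate screens, with viability over 70% of control, limit read from the data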;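 for Her2 level: lower value means less Her2 protein in the cells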;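 for viability: percent of carrier control wells set as 100% viability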); conditions: 18-24 h, measured here: SKBR3 viability, ATP luminescence, at 10 µM
[2] = molecular target: Receptor tyrosine-protein kinase erbB-2 (Homo sapiens) (UniProt P04626); test: as above; conditions: 18-24 h, at 10 µM, stronger effect = lower value
Chain of Receptor tyrosine-protein kinase erbB-2 (Homo sapiens) (P04626 whole entry, looked up): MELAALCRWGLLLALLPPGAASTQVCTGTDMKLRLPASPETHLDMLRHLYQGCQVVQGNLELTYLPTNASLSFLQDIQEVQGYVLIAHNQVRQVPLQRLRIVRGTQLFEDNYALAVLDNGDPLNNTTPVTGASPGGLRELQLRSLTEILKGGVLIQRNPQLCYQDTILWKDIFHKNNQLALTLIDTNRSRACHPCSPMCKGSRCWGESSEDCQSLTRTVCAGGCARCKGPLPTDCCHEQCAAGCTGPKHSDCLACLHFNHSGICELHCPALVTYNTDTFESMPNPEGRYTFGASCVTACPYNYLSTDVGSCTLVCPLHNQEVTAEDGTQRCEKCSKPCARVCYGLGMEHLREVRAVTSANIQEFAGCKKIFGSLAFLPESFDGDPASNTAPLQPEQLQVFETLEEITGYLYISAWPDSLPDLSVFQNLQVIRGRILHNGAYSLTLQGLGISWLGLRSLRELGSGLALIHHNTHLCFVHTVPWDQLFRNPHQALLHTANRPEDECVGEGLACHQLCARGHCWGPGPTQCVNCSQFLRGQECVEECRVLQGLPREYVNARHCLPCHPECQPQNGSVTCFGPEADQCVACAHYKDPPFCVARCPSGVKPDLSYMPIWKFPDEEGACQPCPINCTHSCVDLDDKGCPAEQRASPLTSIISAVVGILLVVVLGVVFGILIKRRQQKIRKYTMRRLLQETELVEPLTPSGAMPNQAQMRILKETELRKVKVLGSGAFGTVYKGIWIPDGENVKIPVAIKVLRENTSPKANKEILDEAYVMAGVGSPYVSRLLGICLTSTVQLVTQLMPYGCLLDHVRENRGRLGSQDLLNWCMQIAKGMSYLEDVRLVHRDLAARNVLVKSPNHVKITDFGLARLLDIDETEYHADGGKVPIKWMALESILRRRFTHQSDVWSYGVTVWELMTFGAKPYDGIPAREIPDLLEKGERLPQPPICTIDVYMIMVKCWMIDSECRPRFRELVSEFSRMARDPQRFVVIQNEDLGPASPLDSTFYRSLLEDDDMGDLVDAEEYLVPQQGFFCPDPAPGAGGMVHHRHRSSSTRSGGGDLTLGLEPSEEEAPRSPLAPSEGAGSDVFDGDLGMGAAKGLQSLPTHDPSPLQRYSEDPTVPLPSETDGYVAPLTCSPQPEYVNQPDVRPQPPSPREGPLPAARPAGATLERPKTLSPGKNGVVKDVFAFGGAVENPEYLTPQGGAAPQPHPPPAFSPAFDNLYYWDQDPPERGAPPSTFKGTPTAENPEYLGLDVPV

[3] = SK-BR-3 cell growth inhibitors, pilot screen, 24 h, human (AID 572;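 active = viability at or below 10% of carrier control in both of two separate runs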;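 note: compound exposure lasted between 18 and 24 h rather than exactly 24 h; 100% = carrier-treated control wells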); conditions: SK-BR-3 viability, CellTiter-Glo luminescence, at 10 µM, stronger effect = lower value
[4] = HUVEC growth inhibition – cell-based, human, primary screen (AID 575); conditions: HUVEC proliferation, CellTiter-Glo luminescence, 72 h; at 10 µM; stronger effect = lower value;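 note: 100% = median of untreated cell wells with 0.1% DMSO on each plate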
In short: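 Assay system: Primary human umbilical vein endothelial cells | Quantity: 1250 cells per well | Medium: Supplemented EBM, 2% fetal bovine serum | Detection: CellTiter-Glo luminescence measuring cellular ATP | Read-out: % viability vs DMSO wells | Plate: Collagen-coated 384-well format | Times: 72 h exposure, 37 °C, 5% CO2, 30 min RT equilibration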

[5] = growth inhibitors of H69AR lung tumor, primary screen, human, duplicate replicates (AID 580;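 active = viability at or under a set limit in both replicates, limit being median viability minus 3 SD, cut at about 48% in these data, passing the limit was not always enough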;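 note: 100% = mean luminescence of untreated wells and 0% = no signal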); conditions: H69AR lung tumor cells viability, ATP luminescence, 72 h; at 10 µM; stronger effect = lower value
[6] = reversal of MRP1-mediated doxorubicin resistance, pilot screen, H69AR cells, doxorubicin co-treatment (AID 601;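 active = viability loss from added drug above about 55%, and viability with drug at most 40%, in both replicates, limit read from the data, passing the limit was not always enough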); conditions: CellTiter-Glo, 72 h, at 10 µM; for differential viability (reversal): stronger effect = higher value
[7] = 384-well plate pilot, post-Golgi transport modulator project, inhibition of yeast transport mutant growth (AID 636; in the data active = inhibition above about 31%); conditions: absorbance 615 nm, about 18 h, stronger effect = higher value
[8] = growth suppression of yeast trafficking mutant, preliminary HTS, modulators of trafficking downstream of Golgi apparatus project, 1536-format plate, OD 615 nm (AID 637; in the data active = inhibition above about 30%); conditions: yeast transport mutant growth, absorbance 615 nm, 18 h; stronger effect = higher value
[9] = H69AR cells + 2 uM doxorubicin, measured here: viability with 2 uM doxorubicin, stronger effect = lower value
[10] = H69AR cells, compound alone cytotoxicity

Row | SMILES | viability [1] [%] | Her2 level [2] | viability [3] | viability [4] | viability [5] | differential viability (reversal) ([6]; H69AR cells + 2 uM doxorubicin) | viability [6, 9] | viability [6, 10] | inhibition [7] | inhibition [8]
1 | CCOC(=O)N1CCN(C(=O)CSc2cc(C)nc3c(-c4ccccc4OC)c(C)nn23)CC1 | 79.5 | 90% (inactive) | 79.5% (inactive) | 94% (inactive) | 73.3% (inactive) | 48.5% (inactive) | 24.8% | 73.3% | -0.26% (inactive) | -1.43% (inactive)
2 | COc1ccc(OC)c(NC(=O)CSc2ncccc2C(=O)O)c1 | 104 | 98% (inactive) | 104% (inactive) | 100% (inactive) | 104% (inactive) | 7.42% (inactive) | 96.4% | 104% | -3.29% (inactive) | -3.45% (inactive)
3 | c1ccc(CCn2nnnc2C(c2cccs2)N2CCOCC2)cc1 (stereo not given) | 102 | 77.5% (inactive) | 102% (inactive) | 99.2% (inactive) | 107% (inactive) | 12.8% (inactive) | 94% | 107% | -5.62% (inactive) | -1.59% (inactive)
4 | CCSC1(SCC)N=C(N)C2(C#N)C(c3ccccc3)NC(C)=C(C)C12C#N (stereo not given) | 95 | 85.5% (inactive) | 95% (inactive) | 81.4% (inactive) | 93.3% (inactive) | 19.2% (inactive) | 74.1% | 93.3% | -5.07% (inactive) | -2.79% (inactive)
5 | CCOCCCNS(=O)(=O)c1ccc2c(c1)oc(=O)n2CC(=O)OCC | 107 | 98.5% (inactive) | 107% (inactive) | 104% (inactive) | 94.3% (inactive) | -8.29% (inactive) | 103% | 94.3% | -4.74% (inactive) | -1.27% (inactive)
6 | Cc1c(C(=O)NCc2cccnc2)sc2ncn(CC(=O)N3CCCCC3C)c(=O)c12 (stereo not given) | 98 | 88.5% (inactive) | 98% (inactive) | 102% (inactive) | 97% (inactive) | 1.24% (inactive) | 95.8% | 97% | -0.79% (inactive) | 1.61% (inactive)
7 | Cc1cc(C)n2nc(SCc3cc(=O)n4ccccc4n3)nc2n1 | 100 | 72.5% (inactive) | 100% (inactive) | 107% (inactive) | 101% (inactive) | 5.5% (inactive) | 95.3% | 101% | -4.47% (inactive) | -1% (inactive)
8 | O=C(CCSc1ccccc1)N1CCOCC1 | 94 | 98.5% (inactive) | 94% (inactive) | 96.7% (inactive) | 93.5% (inactive) | -0.87% (inactive) | 94.4% | 93.5% | -5.39% (inactive) | -2.13% (inactive)
9 | CCOC(=O)N1CCN(C(=O)CSc2nnc(-c3cc(OC)cc(OC)c3)o2)CC1 | 86.5 | 75.5% (inactive) | 86.5% (inactive) | 92.7% (inactive) | 85.7% (inactive) | -3.85% (inactive) | 89.5% | 85.7% | -5.66% (inactive) | -1% (inactive)
10 | COc1ccccc1N1CCN(C(=O)c2c(-c3c(Cl)cccc3Cl)noc2C)CC1 | 104 | 82.5% (inactive) | 104% (inactive) | 79% (inactive) | 105% (inactive) | 15% (inactive) | 90.3% | 105% | -5.95% (inactive) | 2.46% (inactive)
11 | C[C@]12CCC(=O)C=C1CC[C@@H]1[C@@H]2[C@@H](O)C[C@@]2(C)[C@H]1CC[C@]2(O)C(=O)COC(=O)CCC(=O)O | 95 | 120% (inactive) | 95% (inactive) and 100% (inactive) | 81.3% (inactive) and 75% (inactive) | 111% (inactive) and 103% (inactive) | 9.53% (inactive) and -0.58% (inactive) | 101% and 103% | 111% and 103% | -3.38% (inactive) | 6.33% (inactive)
12 | CS(=O)(=O)C1=C(O)C(=O)N(c2ccccc2)C1c1ccccc1 (stereo not given) | 109 | 106% (inactive) | 109% (inactive) | 104% (inactive) | 105% (inactive) | 10.3% (inactive) | 94.4% | 105% | -4.73% (inactive) | 0.33% (inactive)
13 | CCC(C)(C)NC(=O)CN(Cc1ccc2c(c1)OCO2)C(=O)CCC(=O)Nc1ccccn1 | 132 | 118% (inactive) | 132% (inactive) | 105% (inactive) | 92.5% (inactive) | 2.38% (inactive) | 90.1% | 92.5% | -5.06% (inactive) | -2.3% (inactive)
14 | CCC1(CC)NC(=O)NC1=O | 110 | 90% (inactive) | 110% (inactive) | 85% (inactive) | 105% (inactive) | 14.9% (inactive) | 90.1% | 105% | -4.74% (inactive) | 3.11% (inactive)
15 | CCN(C(=O)c1cc2cc3ccc(C)cc3nc2o1)c1ccc(OC)cc1 | 85.5 | 99.5% (inactive) | 85.5% (inactive) | 61% (inactive) | 83.1% (inactive) | -12.9% (inactive) | 96% | 83.1% | -6.27% (inactive) | -6.39% (inactive)
16 | CC(=O)N1CCN=C1SCc1ccc(Br)cc1 | 93 | 97.5% (inactive) | 93% (inactive) | 71.9% (inactive) | 87% (inactive) | 3.28% (inactive) | 83.7% | 87% | -1.03% (inactive) | 9% (inactive)
17 | Cc1ccc(S(=O)(=O)N(CC(=O)NCc2ccco2)Cc2ccccc2F)cc1 | 92 | 108% (inactive) | 92% (inactive) | 104% (inactive) | 107% (inactive) | 21.3% (inactive) | 85.5% | 107% | -2.67% (inactive) | -5.97% (inactive)
18 | Cc1ccc(/C=N/n2nnnc2N)o1 | 93 | 88% (inactive) | 93% (inactive) | 111% (inactive) | 95.1% (inactive) | 10.6% (inactive) | 84.5% | 95.1% | -8.38% (inactive) | -10.5% (inactive)
19 | O=C(NCc1ccco1)C1CCN(S(=O)(=O)N2CCC3(CC2)OCCO3)CC1 | 99.5 | 92% (inactive) | 99.5% (inactive) | 118% (inactive) | 100% (inactive) | 14.2% (inactive) | 85.8% | 100% | -6.89% (inactive) | -7.17% (inactive)
20 | O=C(Nc1ncc(Br)s1)C1CCCN1S(=O)(=O)c1cccc2cccnc12 (stereo not given) | 93 | 81.5% (inactive) | 93% (inactive) | 87.4% (inactive) | 29.8% (active) | -10.8% (inactive) | 40.6% | 29.8% | -0.38% (inactive) | -1.5% (inactive)
21 | COC(=O)C1=C(C)OC(N)=C(C#N)C1c1c(C)nn(-c2ccccc2)c1Cl (stereo not given) | 89 | 118% (inactive) | 89% (inactive) | 70.7% (inactive) | 79.7% (inactive) | -6.99% (inactive) | 86.7% | 79.7% | -0.27% (inactive) | 16.6% (inactive)
22 | CC(C)c1nnc(SCC(=O)NCc2ccco2)n1C | 105 | 91% (inactive) | 105% (inactive) | 94.7% (inactive) | 79.6% (inactive) | -5.55% (inactive) | 85.2% | 79.6% | -0.14% (inactive) | 4.76% (inactive)
23 | C=CCn1c(=O)c2ccccc2n2c(SCC(=O)Nc3cc(C)on3)nnc12 | 92.5 | 89% (inactive) | 92.5% (inactive) | 87% (inactive) | 98.3% (inactive) | 10.6% (inactive) | 87.7% | 98.3% | -3.65% (inactive) | 1.75% (inactive)
24 | Cc1ccc(NC(=O)CCC(=O)O)cc1F | 106 | 82.5% (inactive) | 106% (inactive) | 88.8% (inactive) | 104% (inactive) | 12.2% (inactive) | 91.8% | 104% | -6.3% (inactive) | -2.7% (inactive)
25 | COc1ccc(CNC(=O)c2cc3c(=O)n4ccccc4nc3n(Cc3ccco3)c2=N)cc1 | 114 | 97.5% (inactive) | 114% (inactive) | 105% (inactive) | 110% (inactive) | 33% (inactive) | 76.9% | 110% | -0.39% (inactive) | -5.08% (inactive)
26 | COc1ccc(CC(=O)Nc2ccc(-c3nnc(-c4ccc(C)cc4)o3)cc2)cc1 | 114 | 81.5% (inactive) | 114% (inactive) | 69.9% (inactive) | 4.72% (active) | -0.04% (inactive) | 4.76% | 4.72% | -1.58% (inactive) | -1.75% (inactive)
27 | CCOC(=O)CSc1nc2sc(C)c(C)c2c(=O)n1C | 104 | 69% (inactive) | 104% (inactive) | 85.4% (inactive) | 94.2% (inactive) | 9.32% (inactive) | 84.8% | 94.2% | -2.34% (inactive) | -0.17% (inactive)
